Source: PubChem
Most compounds without a hit are left out; they make up all but 1.9% or so of the library.
Lipid droplet – hepatic lipid droplet formation modulation; AML12 mouse hepatocytes, oleate lipid droplets, BODIPY imaging; AID 1656; actives 0.4% (n = 240,000); inhibition, % at 6.5 µM;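 active = lipid droplet intensity inhibited by at least 50%, with more than 500 cells counted; inconclusive = wells with under 300 cells, treated as cytotoxic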
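Test system: AML12 hepatocytes (mouse); reagent: oleate loading, 100 µM; dosing: one dose, 6.5 µM compound; incubation: overnight exposure; signal: fluorescence imaging, 20x objective, two fields per well; read-out basis: % inhibition of corrected integrated BODIPY droplet signal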
aSyn UTR inh – 5' untranslated region of α-synuclein, MLPCN primary screen; actives 0.82% (n = 300,000); alpha-synuclein 5'UTR reporter, inhibitor activity; inhibition, % (tested at 7.5 µM); in the data active = inhibition above about 60%; inconclusive = no clear call, values can overlap the other calls;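 note: H4 neuroglioblastoma cells stably carrying SNCA 5'UTR luciferase fusion; 0% = DMSO wells and 100% = positive control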
697 NFkB inh – inhibitors of the PMA/ionomycin-induced NF-kB reporter in 697 B cells; inhibition, % at 4 µM; actives 0.33% (n = 330,000); 697 B-cell NF-kB luciferase reporter, 16 h; in the data active = inhibition above about 35%
APP transl inh – APP translation inhibition | inhibition, % at 2 µM | SH-SY5Y APP 5'UTR-luciferase reporter, luminescence | actives 0.82% (n = 190,000);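 active = inhibition above a set limit, derived from the sample mean plus 3 SD, cut at about 45% in these data; inconclusive = one replicate passes the limit while the other fails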
TAG inh – triacylglycerol accumulation inhibition | inhibition, % at 12.5 µM | H9c2 cells, Nile Red lipid (TAG) fluorescence; cells loaded with 200 µM oleic acid | actives 0.66% (n = 230,000);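 active = pattern-corrected inhibition of lipid staining of at least 50% with the nuclear-stain viability signal not falling by more than 50%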;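 note: 0% = DMSO wells and 100% = triacsin C control wells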
Jurkat NFkB inh – lowers PMA/ionomycin-induced NF-kB signal in Jurkat cells | PMA/ionomycin-induced NF-kB luciferase reporter, luminescence | inhibition, % at 4 µM | actives 0.53% (n = 330,000) | AID 435003; in the data active = inhibition above about 50%
TAG conf – confirmation of triacylglycerol accumulation inhibitors | shares compounds with TAG inh | H9c2 lipid accumulation, Nile Red fluorescence; cells loaded with 200 µM oleic acid | inhibition, % at 12.5 µM | actives 71% (n = 990);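 active = mean inhibition across replicates of 40% or more; inactive = mean inhibition below 40%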;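 note: plate controls were DMSO only wells for no effect and Triacsin C treated wells for full effect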
The depositor's hits bear a star; ? = inconclusive; nt = no result given.

SMILES | Lipid droplet | aSyn UTR inh | 697 NFkB inh | APP transl inh | TAG inh | Jurkat NFkB inh | TAG conf
CC1CCC(NC(=O)CCn2ccc3cc(S(=O)(=O)N4CCCC4)ccc32)CC1 (stereo unspecified) | -1.4 | -16.8 | -10.8 | nt | nt | 10.0 | nt
CCc1nnc(NC(=O)c2cc3c(s2)CCCCC3)s1 | nt | -36.9 | -116.3 | -32.4 | 50.0* | -118.9 | 12.0
C=CCN1C(=O)/C(=C2\SC(N3CCOCC3)=NC2=O)c2cc(Br)ccc21 | 29.8 | 3.3 | -20.6 | -4.9 | 58.0* | -16.2 | 50.2*
N#Cc1cn(-c2ccccc2)nc1-c1ccc2c(c1)OCCO2 | 24.2 | -183.9 | -139.2 | -117.7 | 59.3* | -68.8 | 10.8
CC1(c2ccccc2)O[C@@H]2C[C@H]3[C@@H]4CCC5=CC(=O)C=C[C@]5(C)[C@@]4(F)[C@@H](O)C[C@]3(C)[C@]2(C(=O)CO)O1 (stereo partly specified) | 6.9 | 36.4 | 4.2 | nt | 53.3* | 5.6 | 55.4*
c1ccc(COc2ncnc3c2ncn3CCCNC2CCN(Cc3ccccc3)CC2)cc1 | nt | nt | nt | nt | 63.4* | nt | 35.0
CC1(C)CCCN(Cc2c(O)ccc3c(=O)c(-c4nc5ccccc5s4)c(N)oc23)C1 | -8.1 | -125.1 | -95.6 | nt | 55.4* | -29.4 | 67.8*
S=C(NCc1cccnc1)c1ccccc1 | nt | 2.6 | 12.2 | nt | nt | 2.6 | nt
CN(C)CCNC=C(C(=O)Nc1ccc(Cl)cc1Cl)C(=O)Nc1ccc(Cl)cc1Cl | 14.3 | 44.6 | 6.0 | -8.4 | 102.0* | 14.0 | 92.5*
Cc1ccc(/C=N/NC(=O)Cc2c[nH]c3ccccc23)c(C)c1 | nt | 10.7 | 19.3 | -9.4 | 54.4* | 20.8 | 44.4*
CCOC(=O)c1[nH]c2ccc(OCC)cc2c1NC(=O)CN1CCN(c2ccccc2)CC1 | nt | -11.1 | -50.7 | -18.4 | 58.3* | -2.4 | 40.5*
CC(/C=N/NC(=O)c1cccs1)=C\c1ccccc1 | 5.4 | -99.2 | -200.1 | -188.4 | -0.3 | -110.6 | nt
COc1ccc(CCN(C)c2ccc(S(=O)(=O)N3CCCC3)cc2[N+](=O)[O-])cc1OC | -2.6 | 7.9 | -12.0 | -4.3 | nt | -21.7 | nt
CN(CC(=O)NCCc1ccc(S(N)(=O)=O)cc1)S(=O)(=O)c1cccc2nsnc12 | -13.9 | -9.5 | -4.7 | nt | nt | -7.9 | nt
COc1ccc(NS(=O)(=O)c2cccc(C(=O)N/N=C/c3cn(-c4ccccc4)nc3-c3ccccc3)c2)cc1 | 7.7 | 5.0 | -18.7 | nt | 60.2* | -14.1 | 62.1*
CC(C)(C)OC(=O)N(CCc1ccccc1)Cc1ccc(OCc2cccc(NC(=O)/C=C/c3ccccc3)c2)cc1 | nt | nt | nt | nt | 50.9* | nt | 65.3*
COC(=O)C1=C(C)N(Cc2ccccc2)C(=NCC(C)C)N[C@H]1c1cccc(C(F)(F)F)c1 | nt | nt | 13.9 | nt | nt | 6.3 | nt
COc1cccc(C2c3c(C)nn(-c4ccc([N+](=O)[O-])cc4)c3N=C3C(=O)Nc4ccccc4N32)c1 (stereo unspecified) | -11.5 | 19.4 | 11.3 | 5.5 | 75.8* | 26.9 | 80.7*
Cc1cccc(NS(=O)(=O)c2cc(NC(=O)CC(=O)c3ccc([N+](=O)[O-])cc3)ccc2C)c1 | 0.8 | -0.8 | nt | -5.6 | nt | nt | nt
COc1ccc(-c2cc(C(=O)Nc3cc(OC)cc(C(=O)Nc4cccc(C(F)(F)F)c4)c3)[nH]n2)cc1 | 48.4 | 11.8 | -5.2 | nt | 84.3* | -28.4 | 76.7*
CCN=c1scc(-c2ccc(F)cc2)n1/N=C/c1ccccn1 | -9.4 | -73.0 | -167.5 | -106.9 | -41.9 | -92.3 | nt
COc1ccc(NC2=NC(=S)N(c3cccc(C)c3)C23CCCCC3)cc1 | -2.4 | 39.8 | 24.3 | -3.0 | -6.7 | -4.7 | nt
CCc1cc2cc(C(=O)Nc3ccc(F)cc3)sc2s1 | 12.5 | -149.7 | 6.2 | -31.3 | 0.8 | -47.9 | nt
CCCCn1c(N)c(-c2nc3ccccc3s2)c2c([N+](=O)[O-])nn(C)c(=O)c21 | 5.8 | -0.9 | -18.1 | 20.1 | nt | -11.5 | nt
COc1ccc(CNC(=O)Nc2nc(C(N)Cc3ccc(Cl)cc3)cs2)cc1 (stereo unspecified) | nt | nt | nt | nt | 50.2* | nt | 58.6*
SMILES | Lipid droplet | aSyn UTR inh | 697 NFkB inh | APP transl inh | TAG inh | Jurkat NFkB inh | TAG conf
Cc1ccc(C)c(OCC(=O)Nc2ccc(C(=O)O)cc2NC(=O)COc2cc(C)ccc2C)c1 | -13.9 | -3.9 | -46.1 | nt | 3.0 | -9.3 | nt
COc1ccc(NC(=O)Cn2c(-c3ccccc3)cn(-c3ccc(C)cc3)c2=O)cc1 | 11.6 | -17.3 | -13.2 | nt | 56.5* | 10.4 | 27.3
Cc1c(Cl)cnc(NC(=O)CSc2nncs2)c1Cl | -1.1 | 34.6 | 22.1 | -13.2 | nt | -0.4 | nt
Cc1ccccc1NC(=O)CN1C(=O)NC2(CCc3ccccc32)C1=O (stereo unspecified) | nt | nt | 20.9 | nt | -20.9 | 1.4 | nt
CC[C@H](C)[C@H](NC(N)=O)C(=O)NCCc1ccc(OC)c(OC)c1 | 20.3 | 16.1 | 10.0 | 6.7 | 94.0* | 0.0 | 2.5
c1ccc(C2Nc3ccccc3-c3nc4ccccc4n32)nc1 (stereo unspecified) | -2.6 | -74.0 | -57.0 | -21.5 | 55.1* | -40.7 | 15.8
COc1ccc(OC)c(S(=O)(=O)N2CCC(C(=O)NCc3ccc4c(c3)OCO4)CC2)c1 | -7.6 | 2.1 | 14.7 | nt | -4.6 | 11.0 | nt
Cn1nc(C(C)(C)C)cc1C(=O)N1CCCCC1c1cc(C(=O)Nc2ccc(F)c(Cl)c2)no1 (stereo unspecified) | nt | nt | nt | nt | 13.4 | nt | nt
O=C(NCc1ccccc1)c1cc(C2COCCN2S(=O)(=O)c2cccs2)on1 (stereo unspecified) | nt | nt | nt | nt | 26.6 | nt | nt
C/C(=N\Nc1cc(N2CCOCC2)nc(C)n1)c1ccc(F)cc1 | -0.3 | 10.6 | 15.3 | nt | 52.2* | 10.7 | 38.5
CCOC(=O)C1=C(C)N(C[C@@H]2CC[C@@H](Cc3ccc(-c4ccccc4)cc3)O2)C(=O)NC1c1cccc2ccccc12 (stereo partly specified) | nt | nt | 21.4 | nt | 78.0* | nt | 78.4*
O=C(CC1C[C@H](C(=O)N2CCCCC2)[C@@]2(CCc3ccccc3)c3[nH]c4ccccc4c3CCN2C1=O)NCc1cccc(C(F)(F)F)c1 (stereo partly specified) | nt | nt | -5.8 | nt | 91.0* | 28.6 | 88.0*
COc1ccccc1NC(=O)Nc1nc(C(N)C2CCCCC2)cs1 (stereo unspecified) | nt | nt | nt | nt | 51.9* | nt | 33.1
CCOC(=O)N1CCN(C(=O)C(NC(=O)c2ccc(CC)cc2)C(C)C)CC1 (stereo unspecified) | -8.6 | 7.5 | -8.6 | 1.8 | nt | -9.0 | nt
COC(=O)c1ccc(NC(=O)C2CC3CCC2C3)cc1 (stereo unspecified) | nt | -193.9 | -38.6 | nt | -0.6 | -67.4 | nt
O=C(COC(=O)C1=COCCO1)NCc1ccc(Cl)cc1Cl | nt | nt | nt | nt | 66.0* | nt | 9.2
COc1cccc(C(N)c2nc(-c3csc4ccccc34)cs2)c1 (stereo unspecified) | nt | nt | nt | nt | 29.2 | nt | nt
CCOC(=O)N1CCN(CC(=O)Nc2ccc(F)c(F)c2)CC1 | -2.9 | -5.5 | -2.3 | -10.2 | 18.6 | 5.2 | nt
Cc1ccc(/C=C/C(=O)c2c(C)nc3ccccn23)cc1 | nt | -89.7 | -177.5 | -195.6 | nt | -132.4 | nt
COc1ccc(CNC(=O)C2CCN(c3nc(-c4ccccc4)nc4c3CCC4)CC2)cc1 | 42.4 | 10.6 | -14.2 | nt | 52.4* | 5.5 | 41.5*
